The values that follow come from ChEMBL document CHEMBL1127536, “2-Azetidinones as inhibitors of cholesterol absorption” (J Med Chem, 1994).

In test [1] the target is T1, Sterol O-acyltransferase 1 (Rattus norvegicus) (UniProt O70536).
T1 sequence (whole entry): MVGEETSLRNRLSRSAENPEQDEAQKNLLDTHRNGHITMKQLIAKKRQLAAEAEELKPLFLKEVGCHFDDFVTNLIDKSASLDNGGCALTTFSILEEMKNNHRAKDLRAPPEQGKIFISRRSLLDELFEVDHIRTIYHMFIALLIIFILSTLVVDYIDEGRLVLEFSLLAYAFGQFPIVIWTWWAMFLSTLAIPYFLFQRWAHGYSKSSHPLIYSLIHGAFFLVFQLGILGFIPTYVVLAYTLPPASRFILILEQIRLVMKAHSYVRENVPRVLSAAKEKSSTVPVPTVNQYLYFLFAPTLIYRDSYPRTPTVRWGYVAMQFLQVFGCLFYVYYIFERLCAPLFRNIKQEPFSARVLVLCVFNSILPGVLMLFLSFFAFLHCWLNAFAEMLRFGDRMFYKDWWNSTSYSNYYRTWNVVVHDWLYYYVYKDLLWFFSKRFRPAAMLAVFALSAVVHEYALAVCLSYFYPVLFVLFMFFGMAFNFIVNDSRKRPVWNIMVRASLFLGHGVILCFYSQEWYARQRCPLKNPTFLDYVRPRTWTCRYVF
The experiment in a line: Inhibition of Acyl coenzyme A:cholesterol acyltransferase in microsomal ACAT assay at 10 uM. The gist of the method:
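Rat hepatic microsomes (12.5 μg protein) with 90 µM fatty-acid-free BSA in 0.1 M potassium phosphate, 2 mM DTT, pH 7.4. Compound added from DMSO stocks and preincubated 15 min at 37 °C. Reaction started with [³H]-oleoyl-CoA (10 μM final) and run 15 min at 37 °C. Aliquot spotted on silica TLC, developed, and radioactivity in the cholesteryl oleate band counted by scintillation.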

Test [2] deals with Cricetinae gen. sp. Put plainly: Percent reduction of hepatic cholesteryl esters was evaluated by hamster cholesterol absorption assay at the particular dose of 50 (mg/kg/day). The format is functional, Cricetulus griseus. Summed up: (§1)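 Hamsters fed cholesterol for 1 week while dosed daily (mg/kg/day). Liver was Folch-extracted and neutral lipids were analysed by HPLC, giving the reduction in hepatic cholesteryl ester rise as the absorption marker. ED50 was taken from dose-response curves.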

Test [3] relates to Cricetinae gen. sp. The experiment in a line: Percent reduction in plasma cholesterol was evaluated by hamster cholesterol absorption assay at the particular dose of 50(mg/kg/day). The test is classed as functional, Cricetulus griseus. The gist of the method: (§2)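 Hamsters fed cholesterol for 1 week while dosed daily (mg/kg/day). Read-out was inhibition of the rise in plasma cholesterol, measured by a cholesterol oxidase kit method.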

In test [4] the test system is Cricetinae gen. sp. The experiment in a line: Effective dose evaluated in hamster cholesterol absorption assay. The format is functional. Summed up:
as §1

In test [5] the test system is Cricetinae gen. sp. The experiment in a line: Percent reduction of hepatic cholesteryl esters was evaluated by hamster cholesterol absorption assay at the particular dose of 10 (mg/kg/day). The test is classed as functional, Cricetulus griseus. Summed up: as §1
Test [6] has as its system Cricetinae gen. sp. The experiment in a line: Percent reduction in plasma cholesterol was evaluated by hamster cholesterol absorption assay at the particular dose of 10 (mg/kg/day). The format is functional, Cricetulus griseus. Summed up: as §2
The test system of test [7] is Cricetinae gen. sp. Put plainly: Percent reduction in plasma cholesterol was evaluated by hamster cholesterol absorption assay at the particular dose of 50 (mg/kg/day). The test is classed as functional, Cricetulus griseus. The gist of the method:
as §2

The test system of test [8] is Cricetinae gen. sp. The experiment in a line: Percent reduction in plasma cholesterol was evaluated by hamster cholesterol absorption assay at the particular dose of 100 (mg/kg/day). The format is functional, Cricetulus griseus. The gist of the method:
as §2

Test [9] concerns Cricetinae gen. sp. The experiment in a line: Percent reduction of hepatic cholesteryl esters was evaluated by hamster cholesterol absorption assay at the particular dose of 100 (mg/kg/day). The format is functional, Cricetulus griseus. The gist of the method:
as §1

Test [10] addresses T2, Sterol O-acyltransferase 1 (Rattus norvegicus, UniProt O70536).
T2 sequence (O70536 whole entry): T1 sequence (whole entry)
Put plainly: Concentration required for 50% inhibition of Acyl coenzyme A:cholesterol acyltransferase activity using microsomal ACAT assay.

Setting [11] is: Cricetinae gen. sp., read-out: ED50.

The inhibition is the percentage by which the read-out fell short of the control. Lower therefore signals a weak effect. Molecule `CC[C@]1(CCCc2ccccc2)CN(c2c(OC)cc(OC)cc2OC)C1=O` came in with an inhibition in test [1] (10 uM) of 38%. The Reduction is reported as -29% in the test on Cricetinae gen. sp. [2] and 7% with Cricetinae gen. sp. [3].
As usually defined, the ED50 is the dose that gives a 50% effect, or the effect in half of the subjects. `COc1ccc([C@@H]2[C@H](CCCc3ccccc3)C(=O)N2c2ccc(OC)cc2)cc1`: the median effective dose (ED50) with Cricetinae gen. sp. [4] (setting [11]) was 11.5 mg/kg/day. The Reduction is 55% in the test with Cricetinae gen. sp. [5] and 17% with Cricetinae gen. sp. [6].
On to `CC[C@@]1(CCCc2ccccc2)C(=O)N(c2c(OC)cc(OC)cc2OC)[C@@H]1c1ccccc1`, for which the inhibition in [1] (10 uM) is 82%. The figures for the Reduction with Cricetinae gen. sp. [2] and with Cricetinae gen. sp. [7] were 31% and 0%, respectively.
In turn, `COc1ccc(N2C(=O)[C@@](C(=O)Cc3ccccc3)(c3ccccc3)[C@H]2c2ccccc2)cc1` gave an inhibition in test [1] (25 uM, in the assay text read “at 25 uM” for “at 10 uM”) of 83%. The Reduction was 10% in the test on Cricetinae gen. sp. [8] and 26% with Cricetinae gen. sp. [9].
As for `COc1ccc([C@@H]2[C@@H](CCCc3ccccc3)C(=O)N2c2ccc(OC)cc2)cc1` [SCH-48461], the ED50 with Cricetinae gen. sp. [4] came to 2.2 mg/kg/day. Moreover, the Reduction was determined as 0% in the test on Cricetinae gen. sp. [2], 93% in the test on Cricetinae gen. sp. [5], 43% in the test on Cricetinae gen. sp. [6] and 10% in the test on Cricetinae gen. sp. [7].
In the case of `CC[C@]1(CCCc2ccccc2)C(=O)N(c2ccc(OC)cc2)[C@@H]1c1ccccc1`, the inhibition in test [1] (10 uM) is 33%. Besides, the Reduction in the test with Cricetinae gen. sp. [2] is 29%; with Cricetinae gen. sp. [7], 12%.
With `CC[C@]1(CCCc2ccccc2)CN(c2ccc(OC)cc2)C1=O`, the Reduction with Cricetinae gen. sp. [2] came out at 0%; with Cricetinae gen. sp. [7], 10%.
The IC50 is the midpoint of a concentration-inhibition curve. `COc1ccc(N2C(=O)[C@@](CCCc3ccccc3)(c3ccccc3)[C@H]2c2ccccc2)cc1` came in with an inhibition in test [1] (10 uM) of 84%. Further, the values for the Reduction with Cricetinae gen. sp. [2] and with Cricetinae gen. sp. [7] were 16% and 11%, respectively. In [10], this molecule registered an IC50 of 6 µM.
Regarding `CCCCCCCCCCC(C)(C)C(=O)Nc1c(OC)cc(OC)cc1OC` [CL-976], the inhibition in test [1] (10 uM) was 72%. Moreover, in the test with Cricetinae gen. sp. [4] (setting [11]), the ED50 is 16 mg/kg/day. The Reduction in the test with Cricetinae gen. sp. [5] is reported as 33%; in the test with Cricetinae gen. sp. [6], 0%.
In test [1] (10 uM), `CC[C@]1(CCCc2ccccc2)C(=O)N(c2c(OC)cc(OC)cc2OC)[C@@H]1c1ccccc1` gave an inhibition of 42%. The Reduction with Cricetinae gen. sp. [2] and in the test on Cricetinae gen. sp. [7] was 0% throughout.
In the test with Cricetinae gen. sp. [4], `COc1ccc([C@@H]2[C@@H](CCCc3ccccc3)C(=O)N2c2ccc(OC)cc2)cc1` (racemic) [SCH-48461] displayed an ED50 of 7.1 mg/kg/day. Further, the values for the Reduction in the test with Cricetinae gen. sp. [5] and with Cricetinae gen. sp. [6] were 60% and 21%, respectively.
On to `COc1ccc(N2C(=O)[C@@H](CCCc3ccccc3)[C@H]2c2ccccc2)cc1`, for which, in [1] (10 uM), the inhibition worked out at 28%. Moreover, the Reduction with Cricetinae gen. sp. [2] and in the test on Cricetinae gen. sp. [3] was 0% throughout.
The molecule `COc1cc(OC)c(N2C(=O)[C@@H](CCCc3ccccc3)[C@H]2c2ccccc2)c(OC)c1` showed an inhibition in test [1] (10 uM) of 61%. Further, the figures for the Reduction in the test with Cricetinae gen. sp. [2] and with Cricetinae gen. sp. [7] were -20% and 0%, respectively.
